Laboratory results reported in ChEMBL document CHEMBL3112447, “Discovery of 1-methyl-1H-imidazole derivatives as potent Jak2 inhibitors” (J Med Chem, 2014).

Tests used:
[1] = target: Tyrosine-protein kinase JAK2 (Homo sapiens, UniProt O60674); assay: Inhibition of Jak2 (unknown origin)
[2] = target: T1, Tyrosine-protein kinase JAK3 (Homo sapiens, UniProt P52333); assay: Inhibition of Jak3 (unknown origin)
T1 sequence (P52333 whole entry): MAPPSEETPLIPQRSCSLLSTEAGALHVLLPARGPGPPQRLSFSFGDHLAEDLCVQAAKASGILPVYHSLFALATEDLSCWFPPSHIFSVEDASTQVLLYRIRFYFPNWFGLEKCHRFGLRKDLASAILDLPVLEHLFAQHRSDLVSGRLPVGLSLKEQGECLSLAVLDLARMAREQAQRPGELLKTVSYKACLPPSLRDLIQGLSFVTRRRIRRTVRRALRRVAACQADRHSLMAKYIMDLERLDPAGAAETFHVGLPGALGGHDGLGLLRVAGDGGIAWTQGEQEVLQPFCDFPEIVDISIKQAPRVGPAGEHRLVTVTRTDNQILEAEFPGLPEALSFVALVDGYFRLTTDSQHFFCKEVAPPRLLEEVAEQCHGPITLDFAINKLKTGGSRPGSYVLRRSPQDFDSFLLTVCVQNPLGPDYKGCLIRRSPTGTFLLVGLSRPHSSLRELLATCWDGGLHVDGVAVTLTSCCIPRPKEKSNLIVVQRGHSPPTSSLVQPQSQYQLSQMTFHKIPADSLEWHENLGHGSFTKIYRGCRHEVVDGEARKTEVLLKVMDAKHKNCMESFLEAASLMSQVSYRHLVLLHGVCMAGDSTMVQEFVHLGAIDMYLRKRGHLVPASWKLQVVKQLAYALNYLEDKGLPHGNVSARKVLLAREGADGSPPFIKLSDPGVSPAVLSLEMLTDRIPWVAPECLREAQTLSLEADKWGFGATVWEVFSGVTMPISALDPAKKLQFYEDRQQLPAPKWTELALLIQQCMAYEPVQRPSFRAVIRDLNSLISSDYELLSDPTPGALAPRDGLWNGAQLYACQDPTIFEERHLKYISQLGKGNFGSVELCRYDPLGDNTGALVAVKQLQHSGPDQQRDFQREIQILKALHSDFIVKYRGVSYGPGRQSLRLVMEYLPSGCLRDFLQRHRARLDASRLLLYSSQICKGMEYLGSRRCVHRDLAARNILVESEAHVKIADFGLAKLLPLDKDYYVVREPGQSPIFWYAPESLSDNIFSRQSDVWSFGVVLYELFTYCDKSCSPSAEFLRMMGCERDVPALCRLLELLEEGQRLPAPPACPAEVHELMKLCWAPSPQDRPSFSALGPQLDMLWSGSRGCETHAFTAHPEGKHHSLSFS

[3] = target: Tyrosine-protein kinase JAK1 (Homo sapiens, UniProt P23458); assay: Inhibition of Jak1 (unknown origin)
[4] = Cytotoxicity against mouse BA/F3 cells expressing TEL-Jak2 after 72 hrs by MTS assay; format: functional; conditions: BaF3, 72 h
Procedure, shortened: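 BaF3 TEL-Jak2 cells. Growth inhibition measured by MTS tetrazolium colorimetric read-out and reported as GI50.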

[5] = Half life in Wistar rat at 10 mg/kg, po and 3 mg/kg, iv; format: ADME, organism-based; conditions: in vivo
Procedure, shortened: (§1)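 Rat pharmacokinetics. Oral dose 10 mg/kg in 0.1% HPMC. IV dose 3 mg/kg in 40% DMA/40% PEG/20% saline. Clearance, half-life, Vdss and oral bioavailability derived from the plasma profiles.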

[6] = Clearance in Wistar rat at 10 mg/kg, po and 3 mg/kg, iv; format: ADME, organism-based; conditions: in vivo; procedure, shortened: as §1
[7] = Volume of distribution at steady state in Wistar rat at 10 mg/kg, po and 3 mg/kg, iv; format: ADME, organism-based; conditions: in vivo, read-out: Vdss; procedure, shortened: as §1
[8] = Oral bioavailability in Wistar rat at 10 mg/kg; format: ADME, organism-based; conditions: in vivo; procedure, shortened: as §1
Canis familiaris [9] = assay: Oral bioavailability in beagle dog at 10 mg/kg; format: ADME, organism-based, Canis lupus familiaris; conditions: in vivo
Procedure, shortened: (§2)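 Male beagle dogs. Oral dose 10 mg/kg in 0.1% HPMC, pH 2. IV dose 2.5 mg/kg in 20% TEG/D5W. […] Clearance, Vdss, half-life and oral bioavailability (F%) derived from the plasma profiles.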

[10] = Half life in beagle dog at 10 mg/kg, po; format: ADME, organism-based, Canis lupus familiaris; design: dose 10 mg/kg, route oral; conditions: in vivo; procedure, shortened: as §2
[11] = Volume of distribution at steady state in beagle dog at 2.5 mg/kg, iv; format: ADME, organism-based, Canis lupus familiaris; design: dose 2.5 mg/kg, route intravenous; conditions: in vivo, read-out: Vdss; procedure, shortened: as §2
Canis familiaris [12] = assay: AUC (0 to 12 hrs) in beagle dog at 10 mg/kg, po; format: ADME, organism-based, Canis lupus familiaris, Plasma; design: time < 12 hr, dose 10 mg/kg, route oral; conditions: in vivo; procedure, shortened: as §2
[13] = Half life in beagle dog at 2.5 mg/kg, iv; format: ADME, organism-based, Canis lupus familiaris; design: dose 2.5 mg/kg, route intravenous; conditions: in vivo; procedure, shortened: as §2

Sequence of Tyrosine-protein kinase JAK2 (O60674 whole entry): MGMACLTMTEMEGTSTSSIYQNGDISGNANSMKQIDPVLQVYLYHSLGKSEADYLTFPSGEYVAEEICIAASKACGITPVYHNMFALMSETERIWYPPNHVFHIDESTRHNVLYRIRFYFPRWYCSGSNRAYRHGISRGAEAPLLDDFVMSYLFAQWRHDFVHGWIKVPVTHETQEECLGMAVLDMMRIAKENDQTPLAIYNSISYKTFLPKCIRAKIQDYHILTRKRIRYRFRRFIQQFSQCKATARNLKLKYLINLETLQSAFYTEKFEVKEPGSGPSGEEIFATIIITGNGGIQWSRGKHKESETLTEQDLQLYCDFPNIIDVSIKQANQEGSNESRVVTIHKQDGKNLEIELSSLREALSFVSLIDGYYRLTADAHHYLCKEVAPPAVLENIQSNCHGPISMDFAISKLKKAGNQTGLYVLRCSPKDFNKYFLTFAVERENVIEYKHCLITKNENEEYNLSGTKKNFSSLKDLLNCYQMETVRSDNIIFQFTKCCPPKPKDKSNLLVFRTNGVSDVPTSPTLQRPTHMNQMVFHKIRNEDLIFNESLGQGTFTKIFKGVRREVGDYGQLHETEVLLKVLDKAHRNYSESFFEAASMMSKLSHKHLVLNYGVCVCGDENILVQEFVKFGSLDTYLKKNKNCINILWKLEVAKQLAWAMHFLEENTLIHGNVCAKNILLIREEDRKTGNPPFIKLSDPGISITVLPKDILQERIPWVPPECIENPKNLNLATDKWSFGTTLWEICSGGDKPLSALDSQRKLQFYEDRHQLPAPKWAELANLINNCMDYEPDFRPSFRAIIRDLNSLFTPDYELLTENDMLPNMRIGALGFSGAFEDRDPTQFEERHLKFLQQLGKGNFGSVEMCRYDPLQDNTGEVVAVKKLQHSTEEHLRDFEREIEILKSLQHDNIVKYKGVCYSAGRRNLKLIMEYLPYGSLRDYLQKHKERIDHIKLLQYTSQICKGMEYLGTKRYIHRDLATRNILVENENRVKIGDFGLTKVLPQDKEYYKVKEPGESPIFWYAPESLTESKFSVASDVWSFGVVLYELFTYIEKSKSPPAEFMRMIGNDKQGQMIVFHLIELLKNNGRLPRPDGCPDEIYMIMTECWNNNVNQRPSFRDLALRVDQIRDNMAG
Sequence of Tyrosine-protein kinase JAK1 (P23458 whole entry): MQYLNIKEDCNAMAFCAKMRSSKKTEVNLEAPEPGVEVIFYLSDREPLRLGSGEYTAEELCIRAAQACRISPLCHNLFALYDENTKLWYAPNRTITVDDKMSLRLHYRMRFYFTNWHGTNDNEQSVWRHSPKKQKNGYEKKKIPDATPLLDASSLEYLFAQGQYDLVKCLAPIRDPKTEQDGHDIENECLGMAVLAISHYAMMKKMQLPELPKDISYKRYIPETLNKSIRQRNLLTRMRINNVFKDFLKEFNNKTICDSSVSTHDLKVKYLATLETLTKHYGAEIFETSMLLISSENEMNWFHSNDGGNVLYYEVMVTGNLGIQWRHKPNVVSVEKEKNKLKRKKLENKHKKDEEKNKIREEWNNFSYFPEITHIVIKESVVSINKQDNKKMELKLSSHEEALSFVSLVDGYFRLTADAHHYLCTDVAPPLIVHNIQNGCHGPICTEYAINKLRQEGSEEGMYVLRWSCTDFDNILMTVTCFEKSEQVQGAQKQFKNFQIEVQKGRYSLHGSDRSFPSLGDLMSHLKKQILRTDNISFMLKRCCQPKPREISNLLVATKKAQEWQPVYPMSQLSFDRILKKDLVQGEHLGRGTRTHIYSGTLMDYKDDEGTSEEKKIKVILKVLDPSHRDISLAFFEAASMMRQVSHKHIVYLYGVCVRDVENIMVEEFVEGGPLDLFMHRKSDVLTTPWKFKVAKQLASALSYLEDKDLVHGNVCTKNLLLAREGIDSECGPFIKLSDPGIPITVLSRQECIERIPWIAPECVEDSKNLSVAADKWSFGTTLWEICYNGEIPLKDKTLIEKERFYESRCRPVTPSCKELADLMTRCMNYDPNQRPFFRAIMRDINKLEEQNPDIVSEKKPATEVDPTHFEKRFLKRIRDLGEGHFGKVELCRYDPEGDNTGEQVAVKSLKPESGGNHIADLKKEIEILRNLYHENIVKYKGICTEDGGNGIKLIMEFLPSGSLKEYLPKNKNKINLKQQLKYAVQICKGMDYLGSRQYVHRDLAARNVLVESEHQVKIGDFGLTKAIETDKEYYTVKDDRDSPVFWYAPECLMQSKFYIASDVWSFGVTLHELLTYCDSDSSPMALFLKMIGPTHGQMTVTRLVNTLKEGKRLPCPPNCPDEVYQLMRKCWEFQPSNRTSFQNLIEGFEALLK

Row | Compound | IC50 [1] | IC50 [2] | IC50 [3] | GI50 [4] | further results
1 | CC(Nc1nc(Nc2cn(C)cn2)c2ccc(Cl)nc2n1)c1ncc(F)cn1 (racemic) | < 3 nM | > 30000 nM |  | 28 nM | 
2 | C[C@H](Nc1nc(Nc2cn(C)cn2)c2nccnc2n1)c1ncc(F)cn1 | 800 nM | > 30000 nM | 1500 nM | 530 nM | 
3 | C[C@H](Nc1ncc(Cl)c(Nc2cn(C)cn2)n1)c1ncc(F)cn1 | 120 nM |  |  | 270 nM | 
4 | COc1ccc2c(Nc3cn(C)cn3)nc(NC(C)c3ncc(F)cn3)nc2c1 (racemic) | 24 nM | 13200 nM |  | 34 nM | half-life [5]: 0.98 h; clearance [6]: 110 mL/min/kg; Vd [7]: 6 L/kg
5 | COc1ccc2nc(NC(C)c3ncc(F)cn3)nc(Nc3cn(C)cn3)c2c1 (racemic) | 670 nM | > 30000 nM |  | 3000 nM | 
6 | Cc1csc2c(Nc3cn(C)cn3)nc(N[C@@H](C)c3ncc(F)cn3)nc12 |  | 3930 nM |  | 37 nM | half-life [5]: 0.64 h; clearance [6]: 44 mL/min/kg; Vd [7]: 1.2 L/kg
7 | C[C@H](Nc1nc(Nc2cn(C)cn2)c2cc(F)cnc2n1)c1ncc(F)cn1 | 490 nM | 30000 nM |  | 3100 nM | 

Now from value to compound, other results behind:

Row | IC50 [1] | IC50 [2] | IC50 [3] | Compound | GI50 [4] | further results
8 | 50 nM | 4620 nM | 22 nM | CC(Nc1nc(Nc2cn(C)cn2)c2cn[nH]c2n1)c1ncc(F)cn1 (racemic) | 110 nM | 
9 | 12 nM | 1820 nM | 28 nM | C[C@H](Nc1nc(Nc2cn(C)cn2)c2ccncc2n1)c1ncc(F)cn1 | 25 nM | 
10 | 27 nM | 2460 nM | 29 nM | C[C@H](Nc1nc(Nc2cn(C)cn2)c2ccn(C3CC3)c2n1)c1ncc(F)cn1 | 56 nM | 
11 | 3 nM | 14800 nM |  | C[C@H](Nc1nc(Nc2cn(C)cn2)c2ccccc2n1)c1ncc(F)cn1 | 34 nM | 
12 | 33 nM | 3780 nM | 131 nM | CC(Nc1nc(Nc2cn(C)cn2)c2cccnc2n1)c1ncc(F)cn1 (racemic) | 40 nM | half-life [5]: 0.92 h; clearance [6]: 100 mL/min/kg; Vd [7]: 2.5 L/kg
13 | 15 nM | 1440 nM | 16 nM | C[C@H](Nc1nc(Nc2cn(C)cn2)c2cnn(C)c2n1)c1ncc(F)cn1 | 26 nM | bioavailability [8]: 90%; half-life [5]: 1.3 h; clearance [6]: 25 mL/min/kg; F (Canis familiaris [9]): 139%; half-life [10]: 7.7 h; Vd [11]: 2.1 L/kg; AUC (Canis familiaris [12]): 49 µM·h; half-life [13]: 6.2 h; Vd [7]: 1.8 L/kg
14 | < 3 nM | 5880 nM |  | CC(Nc1nc(Nc2cn(C)cn2)c2[nH]ccc2n1)c1ncc(F)cn1 (racemic) | 99 nM | 
15 | 27 nM | 7560 nM | 24 nM | C[C@H](Nc1nc(Nc2cn(C)cn2)c2ccn(C)c2n1)c1ncc(F)cn1 | 34 nM | 
